Calls of active or inactive are those of the source. Unless noted, no rule for the calls is given here.
Key:
[1] = target: Pantothenate synthetase (Mycobacterium tuberculosis (strain ATCC 25618 / H37Rv)) (UniProt P9WIL5); experiment: Coupled enzyme confirmation of inhibitors against recombinant Mtb PanC (AID 375); settings: coupled enzyme assay; at 10 µM, stronger effect = higher value;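 also: 0% = full reaction with vehicle and 100% = no enzyme background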
[2] = Her2 expression decrease, cell viability multiplex – SKBR3 breast tumor cells, AlphaScreen, ATP viability, primary screen (AID 461;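 active = Her2 level under about 52% in both replicate screens, with viability over 70% of control, limit read from the data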;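 as to Her2 level: lower value means less Her2 protein in the cells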;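 as to viability: percent of carrier control wells set as 100% viability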); settings: SKBR3 Her2 protein level, 18-24 h, measured here: SKBR3 viability, ATP luminescence, at 10 µM
[3] = target: Receptor tyrosine-protein kinase erbB-2 (Homo sapiens) (UniProt P04626); experiment: as above; settings: 18-24 h, at 10 µM, stronger effect = lower value
Sequence of Receptor tyrosine-protein kinase erbB-2 (Homo sapiens) (P04626 whole entry, looked up): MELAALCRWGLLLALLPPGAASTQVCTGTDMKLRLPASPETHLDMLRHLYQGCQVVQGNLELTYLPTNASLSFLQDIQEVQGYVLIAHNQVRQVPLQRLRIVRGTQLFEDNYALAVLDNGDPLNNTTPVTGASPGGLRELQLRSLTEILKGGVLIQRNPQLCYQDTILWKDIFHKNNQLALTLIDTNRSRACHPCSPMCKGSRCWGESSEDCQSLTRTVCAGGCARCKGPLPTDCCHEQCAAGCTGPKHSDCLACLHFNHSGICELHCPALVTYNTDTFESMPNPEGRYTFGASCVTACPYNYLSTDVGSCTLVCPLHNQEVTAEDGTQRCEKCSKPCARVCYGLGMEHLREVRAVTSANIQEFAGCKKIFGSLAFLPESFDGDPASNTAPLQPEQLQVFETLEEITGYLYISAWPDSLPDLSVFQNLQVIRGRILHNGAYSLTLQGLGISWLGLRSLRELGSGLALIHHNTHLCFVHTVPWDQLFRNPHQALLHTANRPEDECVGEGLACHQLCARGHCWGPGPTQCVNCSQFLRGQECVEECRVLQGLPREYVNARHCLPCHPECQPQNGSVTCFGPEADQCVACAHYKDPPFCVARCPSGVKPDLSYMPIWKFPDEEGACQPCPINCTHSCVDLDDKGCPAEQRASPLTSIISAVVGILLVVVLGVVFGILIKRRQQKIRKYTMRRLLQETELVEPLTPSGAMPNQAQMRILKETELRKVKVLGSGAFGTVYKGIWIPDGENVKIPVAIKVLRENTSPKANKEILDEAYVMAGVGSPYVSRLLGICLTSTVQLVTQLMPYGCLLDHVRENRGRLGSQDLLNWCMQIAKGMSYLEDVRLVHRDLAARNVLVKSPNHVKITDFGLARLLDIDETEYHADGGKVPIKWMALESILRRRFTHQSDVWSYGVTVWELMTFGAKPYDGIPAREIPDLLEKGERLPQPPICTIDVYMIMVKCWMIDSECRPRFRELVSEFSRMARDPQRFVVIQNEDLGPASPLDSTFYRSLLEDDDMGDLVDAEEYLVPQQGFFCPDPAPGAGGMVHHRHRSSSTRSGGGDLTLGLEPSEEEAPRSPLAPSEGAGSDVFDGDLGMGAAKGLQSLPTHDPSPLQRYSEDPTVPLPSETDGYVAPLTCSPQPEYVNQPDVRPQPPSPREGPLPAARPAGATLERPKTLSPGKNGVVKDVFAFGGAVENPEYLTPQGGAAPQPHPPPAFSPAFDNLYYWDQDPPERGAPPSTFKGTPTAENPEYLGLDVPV

[4] = reduced viability of SK-BR-3 breast cancer cells – cell-based, 24 h, human, pilot screen (AID 572;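 active = viability at or below 10% of carrier control in both of two separate runs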;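 also: compound exposure lasted between 18 and 24 h rather than exactly 24 h; 100% = carrier-treated control wells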); settings: SK-BR-3 viability, CellTiter-Glo luminescence, at 10 µM, stronger effect = lower value
[5] = HUVEC growth inhibition – cell-based, human, primary screen (AID 575;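 active = viability at or below 30% in both replicate assays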;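 also: 100% = median of untreated cell wells with 0.1% DMSO on each plate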); settings: HUVEC proliferation, CellTiter-Glo luminescence, 72 h; at 10 µM; stronger effect = lower value
In short: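 Test system – primary HUVEC, no more than 12 passages · Dosing – one dose, 10 µM final, 0.1% DMSO · Times – 72 h treatment at 37 °C · Measured by – ATP-based CellTiter-Glo luminescent read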

[6] = H69AR cell proliferation blockers – human, duplicate replicates, primary screen (AID 580;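 active = viability at or under a set limit in both replicates, limit being median viability minus 3 SD, cut at about 48% in these data, passing the limit was not always enough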;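 also: 100% = mean luminescence of untreated wells and 0% = no signal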); settings: H69AR lung tumor cells viability, ATP luminescence, 72 h; at 10 µM; stronger effect = lower value
[7] = MRP1 drug-resistance reversers in H69AR cells – cell-based, doxorubicin co-treatment, pilot screen (AID 601;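 active = viability loss from added drug above about 55%, and viability with drug at most 40%, in both replicates, limit read from the data, passing the limit was not always enough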); settings: CellTiter-Glo, 72 h, at 10 µM; for differential viability (reversal): stronger effect = higher value
[8] = H69AR cells + 2 uM doxorubicin, measured here: viability with 2 uM doxorubicin, stronger effect = lower value
[9] = H69AR cells, compound alone cytotoxicity

Sequence of Pantothenate synthetase (Mycobacterium tuberculosis (strain ATCC 25618 / H37Rv)) (P9WIL5 whole entry, looked up): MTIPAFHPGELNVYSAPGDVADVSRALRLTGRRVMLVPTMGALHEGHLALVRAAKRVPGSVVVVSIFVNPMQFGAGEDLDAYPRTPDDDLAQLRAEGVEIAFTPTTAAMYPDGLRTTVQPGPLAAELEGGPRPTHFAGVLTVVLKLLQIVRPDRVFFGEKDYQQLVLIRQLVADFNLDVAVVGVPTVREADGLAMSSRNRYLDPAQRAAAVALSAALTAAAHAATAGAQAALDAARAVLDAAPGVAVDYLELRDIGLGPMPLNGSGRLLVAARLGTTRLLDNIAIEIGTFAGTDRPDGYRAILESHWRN

## CN(C)[C@@H]1C(=O)C(C(N)=O)=C(O)[C@@]2(O)C(=O)C3=C(O)c4c(O)ccc(Cl)c4[C@@](C)(O)C3C[C@@H]12 (stereo partly drawn)
[1]
  inhibition: 1% (inactive)
[2]
  viability: 119%
[3]
  Her2 level: 104% (inactive)
[4]
  viability: 119% (inactive)
[5]
  viability: 104% (inactive)
[6]
  viability: 96.8% (inactive)
[7]; H69AR cells + 2 uM doxorubicin
  differential viability (reversal): 2.32% (inactive)
[7]; [8]
  viability: 94.5%
[7]; [9]
  viability: 96.8%

## CCn1c(SCC(=O)c2ccc(F)cc2)nnc1-c1ccoc1C
[1]
  inhibition: 4% (inactive)

## C[N+]1(C)CCc2cc3c(cc2[C@H]1[C@@H]1OC(=O)c2c1ccc1c2OCO1)OCO3
[1]
  inhibition: 0% (inactive)
[2]
  viability: 89.5%
[3]
  Her2 level: 102% (inactive)
[4]
  viability: 89.5% (inactive)
[5]
  viability: 87.1% (inactive)
[6]
  viability: 113% (inactive)
[7]; H69AR cells + 2 uM doxorubicin
  differential viability (reversal): 7.33% (inactive)
[7]; [8]
  viability: 105%
[7]; [9]
  viability: 113%

## Cn1c(=O)c2c(nc(SCC(=O)NCc3ccc4c(c3)OCO4)n2Cc2ccccc2)n(C)c1=O
[1]
  inhibition: 0% (inactive)

## C[C@]12C=CC(=O)C=C1CC[C@@H]1[C@@H]2[C@@H](O)C[C@@]2(C)[C@H]1CC[C@]2(O)C(=O)COC(=O)CCC(=O)O
[1]
  inhibition: 0% (inactive)

## COc1cccc(N2CCN(Cc3cccnc3)CC2)c1
[1]
  inhibition: 3% (inactive)

## CCOC(=O)Nc1ccc(OC)cc1S(=O)(=O)N1CCCCC1
[1]
  inhibition: 0% (inactive)

## CCCc1nnc(NC(=O)CCC(=O)N2CCN(CCOc3ccc(C)cc3)CC2)s1
[1]
  inhibition: 5% (inactive)

## Cc1cc(C)c(OCC(=O)Nc2ccc3c(c2)OCO3)cc1C
[1]
  inhibition: 2% (inactive)

## CC1CCCCC1NC(=O)Cn1nnc(-c2ccc(Cl)cc2)n1 (stereo not drawn)
[1]
  inhibition: 1% (inactive)

## CCOc1ccc(C(=O)Nc2cc(C)on2)cc1OCC
[1]
  inhibition: 6% (inactive)

## CC(C)OC(=O)CN1C(=O)C(C)(C)Oc2ccc(C(=O)NC3CC3)cc21
[1]
  inhibition: 0% (inactive)

## COc1ccc(C(=O)N(CCN2CCOCC2)CC(=O)NC2CCCC2)cc1OC
[1]
  inhibition: 1% (inactive)

## O=C(CCCN1CCC2(CC1)C(=O)NCN2c1ccccc1)c1ccc(F)cc1
[1]
  inhibition: 1% (inactive)
[2]
  viability: 98%
[3]
  Her2 level: 65% (inactive)
[4]
  viability: 98% (inactive)
[5]
  viability: 96.2% (inactive)
[6]
  viability: 87.8% (inactive)
[7]; H69AR cells + 2 uM doxorubicin
  differential viability (reversal): -9.21% (inactive)
[7]; [8]
  viability: 97%
[7]; [9]
  viability: 87.8%

## O=C(C1CC1(c1ccccc1)c1ccccc1)N1CCOCC1 (stereo not drawn)
[1]
  inhibition: 0% (inactive)

## CN1CCN(C(=O)OC2c3nccnc3C(=O)N2c2ccc(Cl)cn2)CC1 (stereo not drawn)
[1]
  inhibition: 8% (inactive)
[2]
  viability: 91.5%
[3]
  Her2 level: 108% (inactive)
[4]
  viability: 91.5% (inactive)
[5]
  viability: 106% (inactive)
[6]
  viability: 94.1% (inactive)
[7]; H69AR cells + 2 uM doxorubicin
  differential viability (reversal): -3.97% (inactive)
[7]; [8]
  viability: 98.1%
[7]; [9]
  viability: 94.1%

## CCOC(=O)c1c(NC(=O)c2cccs2)sc(C)c1C
[1]
  inhibition: 0% (inactive)

## COc1ccc(CNc2nc(SCC(=O)NCc3ccco3)nc3ccccc23)cc1
[1]
  inhibition: 10% (inactive)

## CC1=C(C#N)C(=O)NC(C)(C)C1
[1]
  inhibition: 0% (inactive)

## COc1cccc(Oc2cn[nH]c2-c2ccc(O)cc2O)c1
[1]
  inhibition: 0% (inactive)

## COc1cccc(-c2nc3n(n2)C(c2cccs2)C(C(=O)Nc2cccnc2)=C(C)N3)c1 (stereo not drawn)
[1]
  inhibition: 0% (inactive)

## c1n[nH]c(SCCCCSc2ncn[nH]2)n1
[1]
  inhibition: 6% (inactive)

## CCC(COC(=O)c1cc(OC)c(OC)c(OC)c1)(c1ccccc1)N(C)C (stereo not drawn)
[1]
  inhibition: 2% (inactive)
[2]
  viability: 87.5%
[3]
  Her2 level: 107% (inactive)
[4]
  viability: 87.5% (inactive)
[5]
  viability: 104% (inactive)
[6]
  viability: 87.6% (inactive)
[7]; H69AR cells + 2 uM doxorubicin
  differential viability (reversal): 11.9% (inactive)
[7]; [8]
  viability: 75.7%
[7]; [9]
  viability: 87.6%

Source: PubChem BioAssay
